Measurements reported in ChEMBL document CHEMBL1177714, “Online fluorescence enhancement assay for the acetylcholine binding protein with parallel mass spectrometric identification” (J Med Chem, 2010).

Assay: Displacement of radioligand from AChBp by scintillation counting
In short: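 Lymnaea stagnalis AChBP (Ls-AChBP), expressed from baculovirus in Sf9 insect cells and purified from medium, 1.3 ng per well. Buffer (final): 1.4 mM KH2PO4, 4.3 mM Na2HPO4, 137.0 mM NaCl, 2.7 mM KCl, 20 mM Tris, 4% DMSO, 0.05% Tween 20, pH 7.4. Incubation was 60 min, then 3 h in the dark, with label-bead complexes counted. Full IC50 curves (n=3) were converted to pKi by Cheng-Prusoff.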

| Compound | pKi |
| --- | --- |
| COc1ccc(/C=C2\CCCN=C2c2cccnc2)cc1O | 8.46 |
| COc1cc(/C=C2\CCCN=C2c2cccnc2)ccc1O | 7.09 |
| Oc1ccc(/C=C2\CCCN=C2c2cccnc2)cc1 | 8.55 |
| C(=C1/CCCN=C1c1cccnc1)/c1cc2ccccc2[nH]1 | 8.71 |
| CCN(CC)c1ccc(/C=C2\CCCN=C2c2cccnc2)c(O)c1 | 7.59 |
| CC(=O)Nc1ccc(/C=C2\CCCN=C2c2cccnc2)cc1 | 7.38 |
| C(=C1/CCCN=C1c1cccnc1)/c1coc2ccccc12 | 7 |
| O=[N+]([O-])c1cccc(/C=C2\CCCN=C2c2cccnc2)c1 | 6.29 |
| Clc1ccc(/C=C2\CCCN=C2c2cccnc2)cc1 | 6.87 |
| Br.NCCCCC(=O)c1cccnc1 | 6.09 |
| C(=C1/CCCN=C1c1cccnc1)/c1ccccc1 [3-BENZYLIDENEANABASEINE] | 7.13 |
